Test results taken from ChEMBL document CHEMBL1126595, “Studies directed toward the design of orally active renin inhibitors. 2. Development of the efficacious, bioavailable renin inhibitor (2S)-2-benzyl-3- [[(1-methylpiperazin-4-yl)sulfonyl]propionyl]-3-thiazol-4-yl-L-alanine amide of (2S,3R,4S)-2-amino-1-cyclohexyl-3,4-dihydroxy-6-methylheptane …” (J Med Chem, 1993).
≈ marks a conversion by molar mass, not a printed value.

What was measured:
[1] = Bioavailability in the systemic circulation after 10 minutes was determined after intraduodenal dose of 10 mg/kg in rat by HPLC method; type: ADME, organism-based; conditions: plasma (systemic circulation), read-out: Plasma level
Method in brief: (§1)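 Screening model in anesthetized rats given 10 mg/kg intraduodenally. Formulation was ethanol stock with 110 mol % HCl, diluted with aqueous hydroxypropyl methylcellulose to 25% ethanol. Systemic and portal blood drawn at 10 and 30 min in the same animals. Drug level (ng/mL) measured by HPLC or renin inhibition assay. Mean ± SEM, n = 3 unless noted.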

[2] = Integrated area under the plasma drug level-time curve was determined in systemic circulation after intraduodenal dose of 10 mg/kg in rat; type: ADME, organism-based; parameters: dose 10 mg/kg, route intraduodenal
Method in brief: (§2)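 Intraduodenal 10 mg/kg to anesthetized rats or ferrets. Compound dissolved in ethanol with 110 mol % HCl, then diluted in aqueous hydroxypropyl methylcellulose to 25% ethanol (10 mg/mL). Plasma sampled id rat 15, 30, 60, 120 min; id ferret 5, 15, 30, 60, 120, 180 min. Drug measured by renin inhibition assay or HPLC. AUC in ng h/mL. Bioavailability is relative to iv 1.0 mg/kg (rat) or 0.3 mg/kg (ferret).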

Renin = target: T1, Renin (Homo sapiens, UniProt P00797); experiment: Inhibitory concentration against human plasma renin at pH 7.4; type: cell-free
T1 sequence (P00797 whole entry): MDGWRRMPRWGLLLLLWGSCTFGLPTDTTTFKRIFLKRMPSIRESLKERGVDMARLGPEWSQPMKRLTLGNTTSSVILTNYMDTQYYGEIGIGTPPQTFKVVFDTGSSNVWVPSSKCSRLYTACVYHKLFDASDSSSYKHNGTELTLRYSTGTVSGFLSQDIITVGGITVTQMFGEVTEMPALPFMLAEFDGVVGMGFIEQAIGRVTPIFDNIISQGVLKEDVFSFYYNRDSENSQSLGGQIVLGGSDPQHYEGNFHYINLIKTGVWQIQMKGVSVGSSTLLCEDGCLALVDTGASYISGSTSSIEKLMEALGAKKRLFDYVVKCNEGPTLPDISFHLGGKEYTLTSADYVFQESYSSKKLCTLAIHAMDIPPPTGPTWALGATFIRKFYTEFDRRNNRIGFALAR

[3] = Bioavailability in the systemic circulation after 30 minutes was determined after intraduodenal dose of 10 mg/kg in rat by HPLC method; type: ADME, organism-based; conditions: plasma (systemic circulation), read-out: Plasma level; method in brief: as §1
[4] = Bioavailability in the portal circulation after 30 minutes was determined after intraduodenal dose of 10 mg/kg in rat by HPLC method; type: ADME, organism-based; conditions: plasma (portal circulation), read-out: Plasma level; method in brief: as §1
[5] = Bioavailability in rat (dose 10 mg/kg i.d.); type: ADME, organism-based; conditions: in vivo; method in brief: as §2
[6] = Bioavailability in the portal circulation after 10 minutes was determined after intraduodenal dose of 10 mg/kg in rat by HPLC method; type: ADME, organism-based; conditions: plasma (portal circulation), read-out: Plasma level; method in brief: as §1
[7] = Bioavailability in ferret (dose 10 mg/kg i.d.); type: ADME, organism-based, Mustela putorius furo; conditions: in vivo; method in brief: as §2
[8] = Peak concentration was determined in systemic circulation after intraduodenal dose of 10 mg/kg in rat; type: ADME, organism-based; parameters: dose 10 mg/kg, route intraduodenal; conditions: in vivo, read-out: Activity; method in brief: as §2
[9] = Partition coefficient in the octanol/water phase at pH 7.4; type: physicochemical
Method in brief: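 log P measured by octanol/water partition at pH 7.4.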

[10] = Integrated area under the plasma drug level-time curve was determined in systemic circulation after intraduodenal dose of 10 mg/kg in ferret; type: ADME, organism-based, Mustela putorius furo; parameters: dose 10 mg/kg, route intraduodenal; method in brief: as §2
[11] = Peak concentration was determined in systemic circulation after intraduodenal dose of 10 mg/kg in ferret; type: ADME, organism-based, Mustela putorius furo; parameters: dose 10 mg/kg, route intraduodenal; conditions: in vivo, read-out: Activity; method in brief: as §2
[12] = Solubility at pH 7.4; type: physicochemical; conditions: buffer
[13] = Bioavailability in the portal circulation after 10 minutes was determined after intraduodenal dose of 10 mg/kg in rat by renin inhibition assay; type: ADME, organism-based; conditions: plasma (portal circulation), read-out: Plasma level; method in brief: as §1
[14] = Bioavailability in the systemic circulation after 10 minutes was determined after intraduodenal dose of 10 mg/kg in rat by renin inhibition assay; type: ADME, organism-based; conditions: plasma (systemic circulation), read-out: Plasma level; method in brief: as §1
[15] = Bioavailability in the systemic circulation after 30 minutes was determined after intraduodenal dose of 10 mg/kg in rat by renin inhibition assay; type: ADME, organism-based; conditions: plasma (systemic circulation), read-out: Plasma level; method in brief: as §1
[16] = Bioavailability in the portal circulation after 30 minutes was determined after intraduodenal dose of 10 mg/kg in rat by renin inhibition assay; type: ADME, organism-based; conditions: plasma (portal circulation), read-out: Plasma level; method in brief: as §1

| SMILES | concentration at 10 min [1] | AUC [2] | IC50 (Renin) | concentration at 0.5 h [3] | concentration at 0.5 h [4] | bioavailability [5] | concentration at 10 min [6] | bioavailability [7] | Cmax [8] | logD [9] | AUC [10] | Cmax [11] | solubility [12] | concentration at 10 min [13] | concentration at 10 min [14] | concentration at 0.5 h [15] | concentration at 0.5 h [16] |
| --- | --- | --- | --- | --- | --- | --- | --- | --- | --- | --- | --- | --- | --- | --- | --- | --- | --- |
| CC(C)C[C@H](O)[C@H](O)[C@H](CC1CCCCC1)NC(=O)[C@H](Cc1cscn1)NC(=O)[C@H](Cc1ccccc1)CS(=O)(=O)C1CN(C)C1 | 510 ng/mL | 1300 ng·h/mL | 3.9 nM | 550 ng/mL | 1900 ng/mL | 80% | 1800 ng/mL | 80% | 850 ng/mL | 3.89 | 2000 ng·h/mL | 790 ng/mL |  |  |  |  |  |
| CC(C)C[C@H](O)[C@H](O)[C@H](CC1CCCCC1)NC(=O)[C@H](Cc1cscn1)NC(=O)[C@@H](CC(=O)N(C)CCn1ccnc1)Cc1ccccc1 | 57 ng/mL |  | 1.3 nM | 190 ng/mL | 810 ng/mL |  | 400 ng/mL |  |  | 4.01 |  |  | 120 µg/mL (≈ 173 µM) |  |  |  |  |
| CC(C)C[C@H](O)[C@H](O)[C@H](CC1CCCCC1)NC(=O)[C@H](Cc1cscn1)NC(=O)[C@@H](CC(=O)N(C)CCN(C)C)Cc1ccccc1 |  |  | 9.4 nM |  |  |  |  |  |  | 3.11 |  |  |  | 1600 ng/mL | 600 ng/mL | 450 ng/mL | 780 ng/mL |
| CC(C)C[C@H](O)[C@H](O)[C@H](CC1CCCCC1)NC(=O)[C@H](Cc1cscn1)NC(=O)[C@@H](CC(=O)N(C)CCN1CCOCC1)Cc1ccccc1 |  |  | 4.1 nM |  |  |  |  | 85% |  | 4.15 | 1200 ng·h/mL | 860 ng/mL |  |  |  | 570 ng/mL |  |
| CC(C)C[C@H](O)[C@H](O)[C@H](CC1CCCCC1)NC(=O)[C@H](Cc1cscn1)NC(=O)[C@@H](CC(=O)NCCc1ccccn1)Cc1ccccc1 |  |  | 37 nM |  |  |  |  |  |  |  |  |  |  |  |  |  |  |

Results, then the compound that gave them:

| concentration at 10 min [1] | AUC [2] | IC50 (Renin) | concentration at 0.5 h [3] | concentration at 0.5 h [4] | bioavailability [5] | concentration at 10 min [6] | bioavailability [7] | Cmax [8] | logD [9] | AUC [10] | Cmax [11] | solubility [12] | concentration at 10 min [13] | concentration at 10 min [14] | concentration at 0.5 h [15] | concentration at 0.5 h [16] | SMILES |
| --- | --- | --- | --- | --- | --- | --- | --- | --- | --- | --- | --- | --- | --- | --- | --- | --- | --- |
|  |  | 1.6 nM |  |  |  |  |  |  | > 4.6 |  |  | 180 µg/mL (≈ 246 µM) | 3100 ng/mL | 300 ng/mL | 570 ng/mL | 3100 ng/mL | COCCOCOCCN(C)C(=O)C[C@@H](Cc1ccccc1)C(=O)N[C@@H](Cc1cscn1)C(=O)N[C@@H](CC1CCCCC1)[C@@H](O)[C@@H](O)CC(C)C |
| 68 ng/mL |  | 0.8 nM | 50 ng/mL | 370 ng/mL |  | 1900 ng/mL |  |  |  |  |  | 180 µg/mL (≈ 251 µM) |  |  |  |  | COCCOCOCCN(C)C(=O)C[C@@H](Cc1ccccc1)C(=O)N[C@@H](Cc1c[nH]cn1)C(=O)N[C@@H](CC1CCCCC1)[C@@H](O)[C@@H](O)CC(C)C |
|  |  |  |  |  |  |  |  |  | > 4.2 |  |  |  | 830 ng/mL | 22 ng/mL | 29 ng/mL | 500 ng/mL | CC(C)C[C@H](O)[C@H](O)[C@H](CC1CCCCC1)NC(=O)[C@H](Cc1cscn1)NC(=O)[C@H](Cc1ccccc1)CS(=O)(=O)C(C)(C)C |
